From ChEMBL document CHEMBL1151226, “New bioactive prenylflavonoids and dibenzocycloheptene derivative from roots of Dendrolobium lanceolatum” (J Nat Prod, 2004)
In brackets after ≈: the same amount, converted by molar mass. Activity calls are given as the source filed them. No cut-off for these calls is given here.

Tests used:
[1] = test system: Plasmodium falciparum; assay: Antiplasmodial activity against multidrug-resistant Plasmodium falciparum K1 at 20 ug/ml as [3H]hypoxanthine uptake; type: functional, organism-based
[2] = test system: Mycobacterium tuberculosis; assay: Antimycobacterial activity against Mycobacterium tuberculosis H37Ra by alamar blue assay; type: functional
In short: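 M. tuberculosis H37Ra tested in the Microplate Alamar Blue Assay (MABA). Isoniazid and kanamycin sulfate were the reference drugs.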

[3] = test system: KB; assay: Cytotoxicity against human KB cells at 20 ug/ml; type: functional, cell-based
[4] = test system: BC; assay: Cytotoxicity against human BC cells at 20 ug/ml; type: functional, cell-based
[5] = test system: NCI-H187; assay: Cytotoxicity against human NCI-H187 cells at 20 ug/ml; type: functional, cell-based
[6] = test system: Plasmodium falciparum; assay: Antiplasmodial activity against multidrug-resistant Plasmodium falciparum K1 as [3H]hypoxanthine uptake; type: functional, organism-based
In short: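 P. falciparum K1 (multidrug-resistant) maintained in culture by the Trager–Jensen method. Microculture radioisotope technique, with growth read as in vitro [3H]-hypoxanthine uptake by the parasites. IC50 is the concentration giving 50% reduction in parasite growth. Artemisinin was the reference standard.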

[7] = test system: NCI-H187; assay: Cytotoxicity against human NCI-H187 cells; type: functional, cell-based
In short: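 Human small cell lung cancer NCI-H187 cell line, assayed by the colorimetric method of Skehan and co-workers. Ellipticine served as the reference substance.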

[8] = test system: KB; assay: Cytotoxicity against human KB cells; type: functional, cell-based
In short: (§1)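 Human epidermoid carcinoma (KB) and human breast cancer (BC) cell lines assessed by a colorimetric cytotoxicity method following Skehan and co-workers. Ellipticine was the reference substance.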

[9] = Cytotoxicity against human BC cells; type: functional, cell-based; in short: as §1

Question: For COc1cc2c(cc1O)-c1cc(O)c(OC)c(OC)c1C=CC2, which Activity [1] is on record?
Answer: inactive

Question: And the MIC [2]?
Answer: 50 µg/mL (≈ 159 µM)

Question: And the Activity [3]?
Answer: inactive

Question: What about the Activity [4] of the same compound?
Answer: inactive

Question: What about the Activity [5] of the same compound?
Answer: inactive

Question: Which MIC [2] does the source give for NC[C@H]1O[C@H](O[C@H]2[C@H](O)[C@@H](O[C@H]3O[C@H](CO)[C@@H](O)[C@H](N)[C@H]3O)[C@H](N)C[C@@H]2N)[C@H](O)[C@@H](O)[C@@H]1O.O=S(=O)(O)O [KANAMYCIN SULFATE] here?
Answer: 2 µg/mL

Question: Which IC50 [6] does the source give for COc1ccc([C@@H]2CC(=O)c3c(O)cc(O)c(CC=C(C)C)c3O2)c(CC=C(C)C)c1O here?
Answer: 3.3 µg/mL (≈ 7.53 µM)

Question: What about the MIC [2] of the same compound?
Answer: 12.5 µg/mL (≈ 28.5 µM)

Question: What about the Activity [3] of the same compound?
Answer: inactive

Question: And the Activity [4]?
Answer: inactive

Question: And the IC50 [7]?
Answer: 8.1 µg/mL (≈ 18.5 µM)

Question: With Cc1c2ccncc2c(C)c2c1[nH]c1ccccc12 [ELLIPTECINE] as the compound, how does the IC50 [8] read?
Answer: 0.4 µg/mL (≈ 1.62 µM)

Question: And the IC50 [9]?
Answer: 0.4 µg/mL (≈ 1.62 µM)

Question: And the IC50 [7]?
Answer: 0.4 µg/mL (≈ 1.62 µM)

Question: For CC(C)=CCc1c([C@@H]2CC(=O)c3c(O)cc(O)c(CC=C(C)C)c3O2)cc2c(c1O)OC(C)(C)C=C2, which IC50 [6] is on record?
Answer: 2.6 µg/mL (≈ 5.3 µM)

Question: What about the MIC [2] of the same compound?
Answer: 6.3 µg/mL (≈ 12.8 µM)

Question: What about the IC50 [8] of the same compound?
Answer: 1.2 µg/mL (≈ 2.45 µM)

Question: And the IC50 [9]?
Answer: 1.7 µg/mL (≈ 3.47 µM)

Question: What about the IC50 [7] of the same compound?
Answer: 0.6 µg/mL (≈ 1.22 µM)

Question: With C[C@@H]1CC[C@H]2[C@@H](C)C(=O)O[C@@H]3O[C@@]4(C)CC[C@@H]1[C@]32OO4 [ARTEMISININ] as the compound, how does the IC50 [6] read?
Answer: 0.001 µg/mL (≈ 0.00354 µM)

Question: With NNC(=O)c1ccncc1 [ISONIAZID] as the compound, how does the MIC [2] read?
Answer: 0.04 µg/mL (≈ 0.292 µM)

Question: For CC1(C)C=Cc2c(ccc3c2O[C@H](c2ccc(O)cc2)CC3)O1, which Activity [1] is on record?
Answer: inactive

Question: What about the MIC [2] of the same compound?
Answer: 25 µg/mL (≈ 81.1 µM)

Question: What about the Activity [3] of the same compound?
Answer: inactive

Question: And the Activity [4]?
Answer: inactive

Question: And the Activity [5]?
Answer: inactive

Question: Which results are given for COc1cc2c(c(CC=C(C)C)c1O)O[C@H](c1ccc(O)c(O)c1CC=C(C)C)CC2?
Answer: IC50 [6]: 3.1 µg/mL (≈ 7.3 µM); MIC [2]: 25 µg/mL (≈ 58.9 µM); Activity [3]: inactive; Activity [4]: inactive; Activity [5]: inactive
